Measurements reported in ChEMBL document CHEMBL4312032, “Design and synthesis of α-phenoxy-N-sulfonylphenyl acetamides as Trypanosoma brucei Leucyl-tRNA synthetase inhibitors” (Eur J Med Chem, 2020).
Calls of active or inactive are those of the source. No cut-off for these calls is given here.

System: Trypanosoma brucei brucei
Assay: Antitrypanosomal activity against bloodstream form of Trypanosoma brucei brucei 221 assessed as parasite growth inhibition at 22 uM incubated for 72 hrs by resazurin staining based assay
Format: functional, organism-based
Settings: not given

For CC(C)C[C@H](N)C(=O)NS(=O)(=O)c1cccc(NC(=O)COc2ccc(-c3ccccc3)cc2)c1, the inhibition was “Active”.

System: not listed separately
Assay: Inhibition of Trypanosoma brucei LeuRS expressed in Escherichia coli BL21 (DE3)-RIPL cells assessed as decrease in [14C]-Leucine tRNA synthesis incubated for 20 mins in presence of [14C]leucine followed by incubation with ATP for 15 mins by liquid scintillation counting method
Settings: not given
How it was run: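 T. brucei LeuRS was expressed in E. coli BL21(DE3)-RIPL. Reactions held 50 mM HEPES-KOH pH 7.8, 5 mM MgCl₂, 45 mM KCl, 1 mM DTT, 0.02% BSA, 0.4 mg/mL tRNA and [¹⁴C]leucine. They were preincubated 20 min at 37 °C without ATP, then run 15 min after adding 4 mM ATP. Three aliquots were spotted on filter paper and averaged for IC50.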

Going from CC(C)(C)OC(=O)N[C@@H](CCC(N)=O)C(=O)NS(=O)(=O)c1ccc(NC(=O)COc2ccc(Br)cc2Cl)cc1 to CC(C)C[C@H](NC(=O)OC(C)(C)C)C(=O)NS(=O)(=O)c1ccc(NC(=O)COc2ccc(Br)cc2Cl)cc1, the IC50 falls from 685 µM to 404 µM (1.7-fold). The second is the more potent here.

Compared with CC(C)(C)OC(=O)N[C@@H](Cc1ccccc1)C(=O)NS(=O)(=O)c1ccc(NC(=O)COc2ccc(Br)cc2Cl)cc1, CC(C)(C)OC(=O)N[C@@H](CCC(=O)OCc1ccccc1)C(=O)NS(=O)(=O)c1ccc(NC(=O)COc2ccc(Br)cc2Cl)cc1 is 2.9-fold lower in IC50: 281 µM for the first, 98 µM for the second. The second is the more potent here.

COc1cccc(OCC(=O)Nc2cccc(S(=O)(=O)NC(=O)[C@@H](N)CC(C)C)c2)c1 and COc1ccc(OCC(=O)Nc2cccc(S(=O)(=O)NC(=O)[C@@H](N)CC(C)C)c2)cc1 are within 1.5-fold of each other in IC50: 2.68 µM for the first, 3.58 µM for the second.

Compared with CC(C)C[C@H](N)C(=O)NS(=O)(=O)c1cccc(NC(=O)COc2ccc(-c3ccccc3)cc2)c1, CC(C)C[C@H](N)C(=O)NS(=O)(=O)c1cccc(NC(=O)COc2cccc(-c3ccccc3)c2)c1 is 10-fold lower in IC50: 7.28 µM for the first, 0.7 µM for the second. The second is the more potent here.

Compared with NC(=O)CC[C@H](N)C(=O)NS(=O)(=O)c1ccc(NC(=O)COc2ccc(Br)cc2Cl)cc1, N[C@@H](CCC(=O)O)C(=O)NS(=O)(=O)c1ccc(NC(=O)COc2ccc(Br)cc2Cl)cc1 is 1.5-fold higher in IC50: 285 µM for the first, 428 µM for the second. The first is the more potent here.

CC(C)C[C@H](N)C(=O)NS(=O)(=O)c1cccc(NC(=O)COc2ccc([N+](=O)[O-])cc2)c1 and CC(C)C[C@H](N)C(=O)NS(=O)(=O)c1cccc(NC(=O)COc2ccccc2)c1 are within 1.5-fold of each other in IC50: 6.81 µM for the first, 5.51 µM for the second.

First: O=C(COc1ccc(Br)cc1Cl)Nc1ccc(S(=O)(=O)NC(=O)c2ccco2)cc1
Second: N[C@@H](Cc1ccccc1)C(=O)NS(=O)(=O)c1ccc(NC(=O)COc2ccc(Br)cc2Cl)cc1
The IC50 of the first is lower: 251 µM for the first, over 1000 µM for the second. The first is the more potent here.

CC(C)C[C@H](NC(=O)OCc1ccccc1)C(=O)NS(=O)(=O)c1ccc(NC(=O)COc2ccc(Br)cc2Cl)cc1 and O=C(COc1ccc(Br)cc1Cl)Nc1ccc(S(=O)(=O)NC(=O)[C@H](Cc2ccccc2)NC(=O)OCc2ccccc2)cc1 are within 1.5-fold of each other in IC50: 110 µM for the first, 116 µM for the second.

Going from CC[C@H](C)[C@H](NC(=O)OC(C)(C)C)C(=O)NS(=O)(=O)c1ccc(NC(=O)COc2ccc(Br)cc2Cl)cc1 to CC[C@H](C)[C@H](N)C(=O)NS(=O)(=O)c1ccc(NC(=O)COc2ccc(Br)cc2Cl)cc1, the IC50 rises from 346 µM to over 1000 µM. The first is the more potent here.

NS(=O)(=O)c1ccc(NC(=S)NC(=O)COc2ccc(Br)cc2Cl)cc1 and NS(=O)(=O)c1ccc(NC(=O)COc2ccc(Br)cc2Cl)cc1 are within 1.5-fold of each other in IC50: 174 µM for the first, 191 µM for the second.

Compared with CC(C)C[C@H](N)C(=O)NS(=O)(=O)c1cccc(NC(=O)COc2ccccc2Cl)c1, CC(C)C[C@H](N)C(=O)NS(=O)(=O)c1ccc(NC(=O)COc2ccc(Br)cc2Cl)cc1 is 6.7-fold higher in IC50: 5.69 µM for the first, 38.4 µM for the second. The first is the more potent here.

In the case of CCOC(=O)CC[C@H](N)C(=O)NS(=O)(=O)c1ccc(NC(=O)COc2ccc(Br)cc2Cl)cc1, the IC50 is reported as over 1000 µM.

System: Trypanosoma brucei
Assay: Potency index, ratio of IC50 of 2-(4-bromo-2-chlorophenoxy)-N-(4-sulfamoylphenylcarbamothioyl)acetamide to IC50 of compound for inhibition of Trypanosoma brucei LeuRS expressed in Escherichia coli BL21 (DE3)-RIPL cells in presence of [14C]leucine incubated for 20 mins followed by incubation with ATP for 15 mins by liquid scintillation counting method
Settings: not given

Going from CC(C)C[C@H](N)C(=O)NS(=O)(=O)c1cccc(NC(=O)COc2cccc(-c3ccccc3)c2)c1 to CC(C)C[C@H](N)C(=O)NS(=O)(=O)c1ccc(NC(=O)COc2ccc(Br)cc2Cl)cc1, the Ratio IC50 falls from 250 to 5.

System: Trypanosoma brucei brucei
Assay: Antitrypanosomal activity against bloodstream form of Trypanosoma brucei brucei 221 assessed as parasite growth inhibition incubated for 72 hrs by resazurin staining based assay
Format: functional, organism-based
Settings: Trypanosoma brucei, 221, 72 h
How it was run: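 Bloodstream-form T. b. brucei 221 kept in log phase in HMI-11 at 37 °C, 5% CO2, and seeded from a 2×10⁵/mL (2-fold) suspension. Compounds were serially diluted in DMSO and tested in triplicate for 72 h. Resazurin was then added for 5 h more. Fluorescence was read at ex 544/em 590 nm.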

CC(C)C[C@H](N)C(=O)NS(=O)(=O)c1cccc(NC(=O)COc2ccc(-c3ccccc3)cc2)c1 gave an IC50 of 33.3 µM.
